Laboratory results: ChEMBL document CHEMBL4342410, “Design and Discovery of N-(3-(2-(2-Hydroxyethoxy)-6-morpholinopyridin-4-yl)-4-methylphenyl)-2-(trifluoromethyl)isonicotinamide, a Selective, Efficacious, and Well-Tolerated RAF Inhibitor Targeting RAS Mutant Cancers: The Path to the Clinic” (J Med Chem, 2020)

Experiments:
[1] = system: RAF proto-oncogene serine/threonine-protein kinase (Homo sapiens), P04049 [Y340E,Y341E]; assay: Binding affinity to CRAF Y340E/Y341E mutant (unknown origin) assessed as dissociation half life by rapid dilution method
Method in brief: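 Full-length CRAF carrying activating Y340E/Y341E was used in a kinase activity assay. Dissociation was measured by the rapid dilution method, and recovery of enzyme activity was followed over 6 hours of incubation. The dissociation half-life was derived from that recovery.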

[2] = Stimulation of BRAF-CRAF dimerization in human HCT116 cells measured after 2 hrs by NanoBit luciferase complementation assay; format: cell-based; settings: read-out: EC50
[3] = biological target: T1, Discoidin domain-containing receptor 2 (Homo sapiens) (UniProt Q16832); assay: Binding affinity to wild-type human partial length DDR2 (V555 to E855 residues) expressed in mammalian expression system at 1 uM by Kinomescan method relative to control
T1 sequence (whole entry): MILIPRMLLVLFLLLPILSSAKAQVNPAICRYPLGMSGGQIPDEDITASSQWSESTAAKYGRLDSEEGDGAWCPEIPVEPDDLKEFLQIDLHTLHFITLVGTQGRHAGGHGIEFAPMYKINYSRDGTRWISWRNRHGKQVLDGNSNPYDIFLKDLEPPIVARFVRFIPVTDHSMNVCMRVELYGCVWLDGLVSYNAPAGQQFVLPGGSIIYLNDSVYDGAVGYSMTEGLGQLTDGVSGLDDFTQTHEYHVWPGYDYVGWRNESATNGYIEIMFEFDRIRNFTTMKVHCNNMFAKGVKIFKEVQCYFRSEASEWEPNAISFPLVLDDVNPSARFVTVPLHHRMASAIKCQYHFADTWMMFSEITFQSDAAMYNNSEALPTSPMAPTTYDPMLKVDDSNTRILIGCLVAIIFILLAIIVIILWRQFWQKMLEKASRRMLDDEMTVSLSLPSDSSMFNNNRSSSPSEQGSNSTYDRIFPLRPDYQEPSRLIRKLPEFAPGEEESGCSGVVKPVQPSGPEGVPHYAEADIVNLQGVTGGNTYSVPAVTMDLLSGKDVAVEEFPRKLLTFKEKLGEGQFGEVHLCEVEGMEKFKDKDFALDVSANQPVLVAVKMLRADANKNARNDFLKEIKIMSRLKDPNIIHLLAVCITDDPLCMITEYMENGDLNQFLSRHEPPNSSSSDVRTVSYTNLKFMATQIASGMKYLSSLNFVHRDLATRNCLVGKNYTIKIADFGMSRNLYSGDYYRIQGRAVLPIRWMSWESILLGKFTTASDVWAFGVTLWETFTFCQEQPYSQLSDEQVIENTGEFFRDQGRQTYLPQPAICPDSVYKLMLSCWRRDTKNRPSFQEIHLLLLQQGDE
Method in brief: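 KINOMEscan competition binding panel of about 456 kinases, compound tested at 1 μM. Activity is given as % of control = [(test signal − positive control signal)/(negative control signal − positive control signal)] × 100.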

[4] = biological target: Serine/threonine-protein kinase B-raf (Homo sapiens, UniProt P15056); assay: Binding affinity to wild-type human partial length BRAF (S429 to E741 residues) expressed in mammalian expression system by Kinomescan method
Serine/threonine-protein kinase B-raf, sequence (P15056 whole entry, the tested form may be a part): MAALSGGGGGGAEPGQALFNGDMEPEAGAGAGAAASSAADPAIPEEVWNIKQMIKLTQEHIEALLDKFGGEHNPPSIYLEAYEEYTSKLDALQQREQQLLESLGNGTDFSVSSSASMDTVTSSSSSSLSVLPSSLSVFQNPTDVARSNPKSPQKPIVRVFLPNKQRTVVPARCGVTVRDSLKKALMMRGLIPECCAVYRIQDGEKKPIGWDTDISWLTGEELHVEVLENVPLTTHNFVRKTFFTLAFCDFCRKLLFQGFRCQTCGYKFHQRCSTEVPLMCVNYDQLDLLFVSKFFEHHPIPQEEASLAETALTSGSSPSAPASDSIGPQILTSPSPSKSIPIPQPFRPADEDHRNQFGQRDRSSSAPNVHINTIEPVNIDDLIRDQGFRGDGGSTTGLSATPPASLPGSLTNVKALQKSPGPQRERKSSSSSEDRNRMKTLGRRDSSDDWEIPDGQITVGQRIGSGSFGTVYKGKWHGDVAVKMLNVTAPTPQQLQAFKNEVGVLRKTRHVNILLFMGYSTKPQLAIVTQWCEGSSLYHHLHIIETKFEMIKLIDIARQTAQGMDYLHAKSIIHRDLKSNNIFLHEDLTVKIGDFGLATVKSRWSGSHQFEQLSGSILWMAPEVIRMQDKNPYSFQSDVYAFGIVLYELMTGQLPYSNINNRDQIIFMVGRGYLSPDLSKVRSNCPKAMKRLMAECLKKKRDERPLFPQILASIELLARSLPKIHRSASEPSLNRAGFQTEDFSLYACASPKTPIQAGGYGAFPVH

[5] = biological target: Platelet-derived growth factor receptor beta (Homo sapiens, UniProt P09619); assay: Binding affinity to wild-type human partial length PDGFRB (V582 to Y1009 residues) expressed in bacterial expression system by Kinomescan method
Platelet-derived growth factor receptor beta, sequence (P09619 whole entry, the tested form may be a part): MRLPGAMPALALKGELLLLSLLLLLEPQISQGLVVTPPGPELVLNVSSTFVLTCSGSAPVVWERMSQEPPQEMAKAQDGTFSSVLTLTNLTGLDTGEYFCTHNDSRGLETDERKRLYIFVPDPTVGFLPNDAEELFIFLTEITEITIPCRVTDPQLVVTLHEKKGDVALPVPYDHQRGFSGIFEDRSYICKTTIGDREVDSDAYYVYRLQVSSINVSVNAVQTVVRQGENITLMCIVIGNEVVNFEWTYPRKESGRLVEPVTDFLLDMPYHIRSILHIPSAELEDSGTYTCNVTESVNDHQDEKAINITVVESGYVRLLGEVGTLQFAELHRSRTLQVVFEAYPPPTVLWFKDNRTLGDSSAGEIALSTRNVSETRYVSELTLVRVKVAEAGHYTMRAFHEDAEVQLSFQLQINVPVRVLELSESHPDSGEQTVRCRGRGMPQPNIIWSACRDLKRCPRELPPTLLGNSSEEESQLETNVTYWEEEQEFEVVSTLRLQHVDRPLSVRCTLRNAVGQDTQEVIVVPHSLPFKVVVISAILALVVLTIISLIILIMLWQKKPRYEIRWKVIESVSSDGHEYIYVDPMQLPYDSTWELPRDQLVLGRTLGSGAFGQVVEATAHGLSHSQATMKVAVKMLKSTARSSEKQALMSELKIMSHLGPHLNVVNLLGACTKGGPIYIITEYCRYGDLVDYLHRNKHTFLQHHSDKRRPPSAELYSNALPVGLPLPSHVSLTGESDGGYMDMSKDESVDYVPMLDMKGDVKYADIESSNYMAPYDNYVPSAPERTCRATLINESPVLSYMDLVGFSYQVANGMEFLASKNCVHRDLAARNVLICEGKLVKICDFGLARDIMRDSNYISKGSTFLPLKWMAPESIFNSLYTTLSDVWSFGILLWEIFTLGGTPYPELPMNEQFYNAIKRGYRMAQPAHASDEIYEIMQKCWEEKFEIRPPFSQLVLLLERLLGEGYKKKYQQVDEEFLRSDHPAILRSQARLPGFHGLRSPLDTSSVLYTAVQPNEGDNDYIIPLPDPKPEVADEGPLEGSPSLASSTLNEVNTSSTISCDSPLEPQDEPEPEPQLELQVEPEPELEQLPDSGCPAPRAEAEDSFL

[6] = AUC (infinity) in mouse at 4 mg/kg, po; format: ADME, organism-based; parameters: dose 4 mg/kg, route oral, time infinity; settings: in vivo
[7] = Clearance in mouse at 2 mg/kg, iv or 4 mg/kg, po; format: ADME, organism-based; settings: in vivo
[8] = Volume of distribution at steady state in mouse at 2 mg/kg, iv or 4 mg/kg, po; format: ADME, organism-based; settings: in vivo, read-out: Vdss
[9] = Volume of distribution at steady state in rat at 2 mg/kg, iv or 4 mg/kg, po; format: ADME, organism-based; settings: in vivo, read-out: Vdss
[10] = Oral bioavailability in mouse at 4 mg/kg; format: ADME, organism-based; settings: in vivo
[11] = Oral bioavailability in rat at 4 mg/kg; format: ADME, organism-based; settings: in vivo
Rattus norvegicus = assay: In vivo inhibition of CRAF in nude rat xenografted with human Calu6 cells harboring KRAS Q61K mutant assessed as reduction in tumor MEK phosphorylation at 150 mg/kg, po administered as single dose measured after 24 hrs by sandwich ELISA relative to control; format: functional; settings: Calu-6, po
Method in brief: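 Calu-6 (KRAS Q61K) xenograft-bearing nude rats were given a single oral dose of 15, 35, 75 or 150 mg/kg. Tumor and blood were sampled at 1, 4, 7, 24 and 48 h post-dose. Tumor pMEK was quantified by MSD immunoassay and expressed as percent pMEK. Free plasma exposure was determined in parallel.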

Calu-6 [12] = assay: Antitumor activity against human Calu6 cells harboring KRAS Q61K mutant xenografted in po dosed nude rat assessed as increase in tumor regression administered daily for 18 days starting from day 13 post tumor implantation and measured on day 31; format: functional, organism-based
Method in brief: (§1)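 Nude rats bearing Calu-6 (KRAS Q61K) human NSCLC xenografts received vehicle or drug p.o. daily at 15, 35, 75 or 150 mg/kg. Dosing began 13 days after tumor implantation and ran to day 31, i.e. 18 days of treatment. Tumor volumes were read out as %T/C or % regression versus vehicle on day 31. Body weight was also tracked.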

Calu-6 [13] = assay: Antitumor activity against human Calu6 cells harboring KRAS Q61K mutant xenografted in nude rat assessed as tumor growth at 35 mg/kg, po administered daily for 18 days starting from day 13 post tumor implantation and measured on day 31 relative to control; format: functional; method in brief: as §1
[14] = Toxicity in human Calu6 cells harboring KRAS Q61K mutant xenografted nude rat assessed as mortality at 15 to 150 mg/kg, po administered daily for 18 days starting from day 13 post tumor implantation and measured during compound dosing; format: organism-based; settings: in vivo, 432 h
Method in brief: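 Nude rats bearing Calu-6 (KRAS Q61K) NSCLC xenografts were dosed orally once daily with vehicle or 15, 35, 75 or 150 mg/kg. Dosing ran from day 13 post-implant to day 31. Rats were monitored for mortality and signs of toxicity over the treatment period, alongside body weight.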

[15] = Tmax in nude rat xenografted with human Calu6 cells harboring KRAS Q61K mutant at 15 mg/kg, po administered daily for 18 days starting from day 13 post tumor implantation and measured on day 31; format: ADME, organism-based; settings: in vivo
Method in brief: (§2)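 Calu-6 xenograft nude rats were dosed orally once daily at 15, 35, 75 or 150 mg/kg from day 13 after implantation to day 31. Plasma was collected after the last dose on day 31, drug concentrations were measured, and PK parameters including AUC were calculated for each dose.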

[16] = Time of last measurable concentration in nude rat xenografted with human Calu6 cells harboring KRAS Q61K mutant at 15 mg/kg, po administered daily for 18 days starting from day 13 post tumor implantation and measured on day 31; format: ADME, organism-based; settings: in vivo, 432 h; method in brief: as §2
[17] = Time of last measurable concentration in nude rat xenografted with human Calu6 cells harboring KRAS Q61K mutant at 75 mg/kg, po administered daily for 18 days starting from day 13 post tumor implantation and measured on day 31; format: ADME, organism-based; settings: in vivo, 432 h; method in brief: as §2

## Cc1ccc(NC(=O)c2ccnc(C(F)(F)F)c2)cc1-c1cc(OCCO)nc(N2CCOCC2)c1 [NAPORAFENIB]
[1]
  T1/2: > 6.5 h
[2]
  EC50: 160 nM
[3]
  Activity: 84%
[4]
  Kd: 1.3 nM
[5]
  Kd: 14 nM
[6]
  AUC(0-inf): 4.3 µM·h
[7]
  clearance: 19 mL/min/kg
[8]
  Vd: 2.1 L/kg
[9]
  Vd: 5.4 L/kg
[10]
  bioavailability: 65%
[11]
  bioavailability: 38%
Rattus norvegicus
  inhibition in vivo at 150 mg/kg: 70%
Calu-6 [12]
  Activity: Dose-dependent effect
Calu-6 [13]
  T/C: 9%
[14]
  Activity: Non-Toxic
[15]
  Tmax: 3 h
[16]
  Tlast: 24 h
[17]
  Tlast: 24 h
